From PubChem BioAssay
ABHD5 PLIN5 PPI: ABHD5-PLIN5 interaction inhibitors, primary screen, cell lysate, split luciferase complementation, luminescence; Perilipin-5 (Homo sapiens) + 1-acylglycerol-3-phosphate O-acyltransferase ABHD5 (Homo …; Split G. princeps luciferase complementation, 4 h; inhibition, % at 4 µM; 0.78% of 360,000 active;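 active = inhibition above the mean inhibition across every tested compound plus 3 SD, cut at about 22% in these data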;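 note: 0% = DMSO only wells and the 100% control is not disclosed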
A3A deaminase: APOBEC3A ssDNA deaminase inhibitors, primary screen, selectivity assay for APOBEC3G inhibitor project, biochemical, FAM/TAMRA oligo cleavage fluorescence | AID 493011, 2011 | recombinant A3A, FAM/TAMRA ssDNA deamination fluorescence | DNA dC->dU-editing enzyme APOBEC-3A (Homo sapiens), P31941 | inhibition, % at 20 µM | 0.41% of 330,000 active;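 active = at least 40% inhibition at 20 µM here, with at most 30% in a related deaminase screen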;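 note: plate controls were A3A with DMSO for no effect and wells lacking A3A enzyme for full effect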
Target sequence (P31941 whole entry, looked up): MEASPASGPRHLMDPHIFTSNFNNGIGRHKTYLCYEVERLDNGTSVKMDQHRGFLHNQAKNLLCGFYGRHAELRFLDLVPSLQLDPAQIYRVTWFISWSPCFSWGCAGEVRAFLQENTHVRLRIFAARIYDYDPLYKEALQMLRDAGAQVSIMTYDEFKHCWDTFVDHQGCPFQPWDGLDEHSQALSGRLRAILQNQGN
HCV NS3 hel inh: inhibitors of HCV NS3 helicase, primary screen, biochemical, Cy5 molecular beacon fluorescence; Hepatitis C virus NS3 helicase; NS3 helicase DNA unwinding; inhibition, % at 10.9 µM; 0.56% of 290,000 active;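 active = inhibition above the mean of all tested compounds plus 3 SD, set per campaign, cut at about 35% in these data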;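 note: 0% = DMSO wells and 100% = thioflavine S control wells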
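Test system: hepatitis C virus NS3 helicase domain fragment enzyme. Also added: annealed dual-labelled DNA beacon duplex, ATP-started. Timing: 60 min unwinding reaction at 25 °C after ATP addition. Technique: Cy5 fluorescence. Measure: % inhibition of unwinding.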
PRMT1 inh: PRMT1 methyltransferase inhibitors, primary screen, biochemical, fluorescence polarization. inhibition, % at 2.79 µM. 1.3% of 370,000 active. AID 652257, 2013. recombinant PRMT1, activity-based probe fluorescence polarization. Protein arginine N-methyltransferase 1 (Homo sapiens), Q99873;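 active = inhibition above about 21% made by adding two undisclosed values, limit read from the data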
Target sequence (Q99873 whole entry, looked up): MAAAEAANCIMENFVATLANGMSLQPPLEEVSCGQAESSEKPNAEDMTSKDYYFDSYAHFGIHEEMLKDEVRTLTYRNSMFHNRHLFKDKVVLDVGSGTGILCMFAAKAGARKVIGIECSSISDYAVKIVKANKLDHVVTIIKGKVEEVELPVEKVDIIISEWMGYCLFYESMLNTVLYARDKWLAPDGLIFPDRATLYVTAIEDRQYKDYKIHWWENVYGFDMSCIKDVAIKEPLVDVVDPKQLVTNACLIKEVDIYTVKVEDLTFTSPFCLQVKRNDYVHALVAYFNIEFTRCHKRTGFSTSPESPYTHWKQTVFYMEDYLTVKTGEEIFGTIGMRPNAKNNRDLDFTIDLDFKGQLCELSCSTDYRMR
HCV core dimer: inhibitors of HCV core protein dimerization, primary screen, biochemical, TR-FRET, high-throughput; inhibition, % at 5 µM; 0.33% of 300,000 active; TR-FRET GST/Flag-core106 dimerization, 1536-well;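 active = inhibition above the mean of all tested compounds plus 3 SD, set per screening campaign, cut at about 45% in these data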
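Assay system – GST-tagged and Flag-tagged HCV core protein residues 1-106 · Quantity – core106 proteins, GST 13.5 nM and Flag 17 nM · Benchmarks – unlabelled core106 and no-GST-core106 wells · Read-out basis – percent inhibition of core106 dimerization signal · Detection – time-resolved FRET, ex 340 nm, em 617 and 671 nm · Schedule – 4 h at 22.5 °C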
A3G deaminase: APOBEC3G DNA deaminase inhibitors, primary screen, biochemical, fluorescence, single-stranded DNA substrate, uHTS. inhibition, % at 20 µM. recombinant A3G, ssDNA deamination FAM/TAMRA fluorescence. 0.28% of 330,000 active. DNA dC->dU-editing enzyme APOBEC-3G (Homo sapiens), Q9HC16;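 active = inhibition of at least 40% at 20 µM, with no more than 30% in the related APOBEC3A deaminase screen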;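 note: plate controls were DMSO wells with A3G for no effect and wells lacking A3G enzyme for full effect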
APOBEC3A confirm: APOBEC3A deaminase inhibitors, retest, confirmation, selectivity assay for APOBEC3G inhibitor project, biochemical, single concentration, fluorescence readout. shares compounds with A3A deaminase. inhibition, % at 20 µM. 63% of 1,400 active. recombinant A3A, ssDNA deaminase UDG fluorescence assay;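 active = inhibition reaching a set limit, 80% of the first screen's cutoff, at 20 µM in any replicate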;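 note: plate controls were DMSO wells with A3A for no effect and wells lacking A3A enzyme for full effect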
UDG ctr A3A: E. coli UDG inhibitors, confirmation, counter-screen for APOBEC3A inhibitor project, biochemical, single concentration, fluorescence, FAM/TAMRA oligo | shares compounds with A3A deaminase | UDG counterscreen, FAM/TAMRA uracil oligo fluorescence | inhibition, % at 20 µM | 1,000 tested, under 10 active | AID 504714, 2011; call rule not given here
The depositor's hits bear a star; . = no result given. An excerpt weighted towards active compounds, which were near 2.9% of everything screened.

SMILES | ABHD5 PLIN5 PPI | A3A deaminase | HCV NS3 hel inh | PRMT1 inh | HCV core dimer | A3G deaminase | APOBEC3A confirm | UDG ctr A3A
Cc1ccc(NC(=O)C2CCCN2C(=O)c2cccs2)c(C)c1 (stereo not drawn) | 1 | 51* | 1 | -1 | -2 | 17 | 59* | -1
CC(C)Oc1ccc(F)cc1-c1cc(C(=O)Nc2ccc(C(C)(C)C)cc2)[nH]n1 | 15 | . | . | 5 | . | . | . | .
C#CCNC(=O)C[C@H]1C[C@@]2(C(=O)OC)C(=C[C@H](C(C)(C)C)O[C@@H]2C)N(CCC2=CCCCC2)C1=O | . | . | . | 0 | . | . | . | .
Cc1ccc2c(c1)C1CN(C)CCC1N2CC(=O)N(C)c1ccccc1 (stereo not drawn) | -9 | 51* | -9 | -1 | -2 | 19 | 50* | -2
COc1ccc(N2C(=O)C(Cl)=C(N3CCOCC3)C2=O)cc1 | 7 | 0 | 17 | 13 | -1 | 3 | . | .
COC(=O)C1=C(C)N(Cc2ccc(C(F)(F)F)cc2)C(=NCc2ccc(C(F)(F)F)cc2)NC1c1ccccc1C(F)(F)F (stereo not drawn) | . | . | . | -6 | . | . | . | .
C[N+](C)(C)CCN(Cc1ccc(Cl)cc1)c1ccccn1 | 12 | 58* | -3 | -1 | -6 | 16 | 68* | 1
CSC1=NC2C(N1)N(C)C(=O)N2C (stereo not drawn) | 2 | 58* | 6 | -1 | -11 | 20 | 21 | .
Cc1ccc(S(=O)(=O)c2nc(S(C)(=O)=O)sc2N2CCCCCC2)cc1 | 2 | -4 | -14 | 0 | -3 | -5 | . | .
Cc1nn(-c2ccccc2)c(Cl)c1C(=O)OCC(=O)NCCc1ccccc1 | 0 | 0 | 8 | 1 | . | -3 | . | .
N=c1c(C(=O)NCc2ccc(F)cc2)cc2c(=O)n3ccccc3nc2n1CC1CCCO1 (stereo not drawn) | 9 | 1 | 30 | 1 | 4 | -3 | . | .
COC/C=C/C1=CC2=CC(=O)C(C)(OC(=O)c3cnc4ccccc4n3)C(=O)C2=CO1 (stereo not drawn) | . | 44* | . | . | 10 | 23 | 39* | .
O=Cc1ccc2c(c1)OCCOCCOCCOCCO2 | -9 | . | . | 5 | . | . | . | .
CCOC(=O)[C@]12CCCC=C1N(Cc1ccccc1)C(=O)[C@H](CC(=O)NCC1CCCCC1)C2 | 0 | . | . | 1 | . | . | . | .
COC(=O)CSc1nnc(C)c(=O)[nH]1 | 0 | -1 | -1 | 0 | 2 | -3 | . | .
CCN(CC)S(=O)(=O)c1ccc(OC)c(NC(=O)Cc2cccs2)c1 | 0 | 43* | 16 | 0 | 50* | 16 | 25 | .
COc1cc(/C=N\NC(=O)c2ccc(Cl)cc2)ccc1Oc1ccc([N+](=O)[O-])cn1 | -6 | 48* | -12 | -4 | 5 | 15 | 63* | -1
CC(=O)c1ccc2c3c(cccc13)C(=O)N(c1c(C)nn(C)c1C)C2=O | 0 | 48* | 11 | 1 | -2 | 28 | 4 | .
C[C@@H]1C(=O)N(c2ccccc2)[C@@H]1c1ccncc1 | -1 | 6 | . | 1 | . | 8 | . | .
O=S1(=O)CC(N2CCN(CCO)CC2)CN1Cc1cn(Cc2ccc(F)cc2)nn1 (stereo not drawn) | 2 | . | . | 1 | . | . | . | .
COC(=O)C1=C(C)N(Cc2ccccc2)C(=NCc2ccc(OC)cc2)N[C@H]1c1ccccc1 | 2 | 45* | . | 0 | . | 11 | 59* | -2
OCCN1CCN(c2ncnc3nc[nH]c23)CC1 | 6 | 51* | 9 | -3 | -1 | -3 | -5 | 1
OC(CNCCc1ccc(C(F)(F)F)cc1)COC(c1ccccc1)c1ccccc1 (stereo not drawn) | -5 | -1 | -36 | -4 | -22 | -7 | . | .
CCCn1nc(NC(=O)COC)c2cc3cc(C)ccc3nc21 | 11 | 53* | -12 | . | . | 28 | 58* | -2
CCOC(=O)c1ccc(NC(=O)CSc2nc(C)cc(=O)[nH]2)cc1 | -6 | 46* | 17 | . | 63* | 15 | 66* | 4
SMILES | ABHD5 PLIN5 PPI | A3A deaminase | HCV NS3 hel inh | PRMT1 inh | HCV core dimer | A3G deaminase | APOBEC3A confirm | UDG ctr A3A
CCCc1ccc(S(=O)(=O)N2CCN(C(=O)CN3C(=O)NC(C)(C4CC4)C3=O)CC2)cc1 (stereo not drawn) | -3 | . | . | 2 | . | . | . | .
O=P(c1ccccc1)(c1ccccc1)c1cc(S(=O)(=O)O)ccc1O | -2 | 83* | 5 | -1 | . | 17 | 63* | -2
COc1ccc(C(=O)c2coc(-c3ccccc3C(=O)O)c2C(=O)O)cc1 | 3 | 0 | -1 | 4 | 0 | 0 | . | .
COc1ccc(/C=C/c2ccc3ccccc3[n+]2C)cc1OC | 8 | 66* | 0 | . | -9 | 23 | 81* | 2
CC1=CC(C)C(C[N+]2(C)CCCCC2)C(C)C1 (stereo not drawn) | 1 | 58* | 9 | 5 | 0 | 13 | 56* | -3
CCn1c(N2CCN(CC(=O)c3c(C)n(C)c4ccccc34)CC2)nc2c1c(=O)[nH]c(=O)n2C | 8 | 49* | -3 | 0 | -7 | 11 | 20 | .
COCc1c(C(=O)N2CCN(Cc3nc4ccccc4s3)CC2)oc2ccccc12 | 3 | 63* | . | 8 | . | 20 | 72* | -2
CCOc1cc(C)c(Cl)cc1S(=O)(=O)NCc1ccco1 | 5 | -3 | 7 | 3 | -8 | -3 | . | .
COc1ccc(-c2ccc(C(=O)NCc3ccc(N(C)C)cc3)c3occc23)c(C)c1 | 4 | . | . | 0 | . | . | . | .
Cc1nn(C)c(C)c1CN(C(=O)C1CCC(=O)N(C2CCCCCC2)C1)C(C)C (stereo not drawn) | -7 | -5 | -10 | -2 | -4 | -4 | . | .
CCCCn1nc(NC(=O)COC)c2cc3ccc(C)cc3nc21 | -2 | 47* | -4 | . | 3 | 15 | 67* | 6
CCNC(=O)COC(=O)c1cc(-c2ccco2)nc2ccccc12 | 0 | 53* | 29 | 38* | 31 | 25 | 34* | -1
COc1ccccc1Oc1ccc(S(=O)(=O)N2CCCCC2)cc1NC(=O)CCNC(C)=O | 4 | 58* | -3 | -1 | -6 | 26 | 2 | .
O=C(c1ccc2ncsc2c1)N1CCN(c2ccccc2Cl)CC1 | 1 | 3 | -5 | 17 | -1 | -2 | . | .
